Source: PubChem
CTSL1 counter = cathepsin L1 inhibition, PFM18AAP counter-screen; hit rate 0.49% among 300,000; recombinant F. hepatica cathepsin L1, Z-Leu-Arg-MCA fluorescence; AID 1906; inhibition, % at 5.96 µM;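 active = inhibition above the mean of all tested compounds plus 3 SD, set per screening campaign, cut at about 17% in these data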;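 also: 0% = plate median of test compound wells and 100% = 1 µM Z-Phe-Ala-diazomethylketone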
Cardio protect = modulators protecting cardiomyocytes from myocardial damage | H9c2 cardiomyocytes, H2O2 injury protection, ATPLite, 2 h | hit rate 0.63% among 360,000 | protection from H2O2 cell death, % at 20 µM | AID 588492;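 active = compounds giving at least 50% protection of heart cells from peroxide-induced death in the single-dose screen, raw or plate-pattern-corrected value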;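 also: 0% = DMSO wells with peroxide and 100% = DMSO wells without peroxide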
PP5 inh = blocks human protein phosphatase 5 activity. P53041. purified PP5c, OMFP substrate fluorescence. inhibition, % at 6.7 µM. hit rate 0.18% among 320,000;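 active = inhibition above the campaign's mean inhibition across all tested compounds plus 3 SD, cut at about 9.5% in these data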;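 also: 0% = DMSO only and 100% = 100 µM cantharidin control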
T cruzi repl = blocks replication of Trypanosoma cruzi; T. cruzi beta-gal in NIH3T3, luminescence, 90 h; AID 1885; hit rate 1.4% among 300,000; inhibition, % (no concentration beside the values);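 active = mean inhibition across valid replicates above about 55%, limit read from the data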;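 also: signal also drops with host cell toxicity which is not excluded here; 0% = plate median of DMSO wells and 100% = zero luminescence signal; higher percent means less beta-gal luminescence so fewer parasites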
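System: mouse NIH/3T3 fibroblasts infected with β-gal-expressing T. cruzi Tulahuen C4 / Input: NIH/3T3 cells, 5,000 per well / Buffer or medium: Low-serum DMEM with 2% FBS / Probe or stimulus: 5000 reporter trypomastigotes per well / Schedule: ≥90 h infection period, 3 h prior cell attachment / Measured by: GalScreen luminescence, 60 min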
GASC-1 inh = inhibitors of human GASC-1 (JMJD2C) demethylase; Q9H3R0; GST-JMJD2C(1-420) H3K9me3 demethylation, DELFIA europium; inhibition, % at 2.35 µM; hit rate 0.069% among 330,000; AID 2099;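 active = more than half of a compound's replicate wells show inhibition beyond 50%, single wells judged on their own value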;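 also: signal counts dimethyl H3K9 product captured on neutravidin plate; 0% = median of DMSO wells and 100% = 0.3 times that DMSO median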
p-CIP stab down = p/CIP protein destabilization | decrease of EGFP signal, % at 10 µM | F442A p/CIP-EGFP cells, EGFP fluorescence, 16 h | Q05BA5 | hit rate 0.01% among 290,000;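 active = EGFP signal decrease of at least 30% at 10 µM or well 3 SD below plate mean, unless failing retest; inactive = the rest, including hits failing retest or dose response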
Numbers without * were called inactive; i = inactive; . = not tested or not shown. This is a sample that favours compounds with a hit; in the whole collection about 2.4% have one here.

SMILES	CTSL1 counter	Cardio protect	PP5 inh	T cruzi repl	GASC-1 inh	p-CIP stab down
COc1ccc(OC)c(Nc2nc(N)c([N+](=O)[O-])c(N3CCOCC3)n2)c1	-4	52*	2	13	-20	-1
CC1=NC(C)(C)CC2CCC(O)C12 (configuration not stated)	.	-1	.	.	.	.
COCc1ccc(CN2CCCC(CCC(=O)NCc3ccc(C)o3)C2)o1 (configuration not stated)	2	-9	-1	36	4	-14
c1ccc(C2c3[nH]c4ccccc4c3CCN2Cc2cccn2-c2ccccn2)nc1 (configuration not stated)	-2	2	1	39	5	-1
O=C(Nc1ccccc1Cl)N1CCN(c2ccc3nnc(-c4ccccc4)n3n2)CC1	3	43	1	20	-1	-6
O=c1[nH]c2cc3c(cc2cc1CN(Cc1nnnn1CC1CCCO1)C1CCCCC1)OCO3 (configuration not stated)	2	57*	-3	-10	0	-5
CSCC[C@H](NC(=O)OC(C)(C)C)C(=O)NCC1CCC(C(=O)N[C@@H](Cc2ccccc2)C(=O)O)CC1 (some centres not stated)	-3	1	-1	3	-3	3
O=[N+]([O-])c1ccccc1N(S(=O)(=O)c1ccccc1)S(=O)(=O)c1ccccc1	.	24	.	.	.	.
Cc1ccc(Nc2nc(N)[nH]c(=O)c2N=O)cc1	5	52*	0	-6	9	0
O=C(O)c1ccc(CSc2nnc(COc3ccc(Cl)cc3Cl)o2)cc1	40*	-8	3	-14	3	-11
C=CCNc1nc(N)c(C(=C(C#N)C#N)c2ccc(Br)cc2)s1	3	56*	3	2	1	2
COc1ccc(NC(C)=O)cc1S(=O)(=O)N1CCN(Cc2cccs2)CC1	.	-9	0	.	2	.
CS(=O)(=O)Nc1cccc(NC(=O)C2Cc3c(-c4cccc(F)c4)ccnc3O2)c1 (configuration not stated)	.	3	.	.	.	.
CCN(CC)CCN(C(=O)c1ccc([N+](=O)[O-])cc1)c1nc2ccc(OC)cc2s1	0	-2	3	43	-6	1
O=C(CSc1nnc(-c2cccnc2)n1Cc1ccco1)c1ccccc1	1	50*	-3	-7	-5	-44
Cc1ccccc1CN(C)CCc1ccccn1	-1	9	1	-7	-11	-3
Cc1ccc(-n2c(C)cc(/C=C3\NC(=O)NC3=O)c2C)c(C)c1	17*	-5	4	1	2	7
O=C(Nc1ccc(-c2nc3cccnc3s2)cc1)c1ccco1	3	6	4	-3	9	-6
CN(C)CCCN(C(=O)c1ccc(S(=O)(=O)N(C)C2CCCCC2)cc1)c1nc2ccc(F)cc2s1	2	-17	0	36	-1	-6
CC1CCN(CC(O)COCCC23CC4CC(CC(C4)C2)C3)CC1 (configuration not stated)	1	-4	2	61*	-3	-8
COc1cccc(/C=N\NC(=O)c2ccc(Cn3cc(Br)c([N+](=O)[O-])n3)o2)c1O	4	17	2	64*	4	-11
Cc1ccc(N(CC(=O)NC2CCCCC2)C(=O)CNC(=O)c2ccco2)cc1F	-1	-1	-2	10	5	2
Cc1ccccc1NC(=O)Cc1nc(COC(=O)CSc2ccc(F)cc2)cs1	.	1	.	.	.	.
CC(C)Cn1c(=O)c(C(=O)NCc2ccccn2)c(O)c2ccccc21	-2	56*	2	-5	i	-11
COc1ccc2ccc(O)c(CN(C)CC(=O)Nc3ccccc3C(F)(F)F)c2c1	2	-4	1	-2	-8	3
SMILES	CTSL1 counter	Cardio protect	PP5 inh	T cruzi repl	GASC-1 inh	p-CIP stab down
COc1ccc(Cn2nnnc2C(c2ccccn2)N2CCN(c3cc(Cl)ccc3C)CC2)cc1 (configuration not stated)	2	-7	4	65*	6	-8
CCCCN(C(=S)Nc1ccccc1)C1CCS(=O)(=O)C1 (configuration not stated)	18*	0	-5	-5	-23	-17
CC(=O)Nc1ccc(NS(=O)(=O)c2cccc3nonc23)cc1	17*	0	-3	-14	5	-14
N=C1CCC(=N)c2c1c(O)c1ccccc1c2O	19*	-13	3	0	-3	1
C/C(=N\NC(=O)c1cc(-c2cccnc2)nc2ccccc12)c1ccccc1O	-3	60*	1	63*	-35	-6
CCN1C(=O)C(CC(=O)Nc2ccc(Br)cc2)N(CCCc2ccccc2)C1=S (configuration not stated)	4	-38	6	56*	10	-3
CC1(C2CCC3C4CCC5CC6(CCC5(C)C4C(=O)CC32C)OCCO6)OCCO1 (configuration not stated)	.	-3	.	.	.	.
CCN(C[C@H]1N[C@@](C)(C(=O)OC)[C@H]2C(=O)N(Cc3ccccc3)C(=O)[C@@H]12)S(=O)(=O)c1ccc(C)cc1	.	8	.	.	.	.
Cn1c(N)c(C(=O)CSc2n[nH]c(N)n2)c(=O)n(C)c1=O	.	3	.	.	.	.
COc1cccc(/C=N/NC(=O)CNC(=O)CCc2ccccc2)c1O	5	36	1	-3	0	8
Cc1nn(Cc2cccc(Oc3ccccc3)c2)c(C)c1NC(=O)NC12CC3CC(CC(C3)C1)C2	-3	-15	4	57*	1	-9
COc1cc(C2CC(=O)c3cnc(N4CCN(Cc5ccccc5)CC4)nc3C2)cc(OC)c1OC (configuration not stated)	-2	-3	4	0	-3	3
CNS(=O)(=O)c1ccc2nc(NC(=O)/C=C/c3ccco3)sc2c1	-1	64*	0	-4	-5	-15
C/C(=N\NC(=O)c1cc([N+](=O)[O-])cc([N+](=O)[O-])c1)c1ccco1	1	20	2	57*	2	3
CC1(C)Cc2c(cnn2-c2cccc(F)c2)C(NC(=O)Cn2cccn2)C1 (configuration not stated)	.	-5	.	5	17	-6
O=C(NCc1ccc(F)cc1)C(c1ccccc1)c1ccccc1	10	3	-6	-6	6	-7
O=C(N(c1ccccc1)c1ccccc1)N(c1ccccc1)c1ccccc1	2	-7	2	7	-7	-6
CCOc1cc(/C=N/NC(N)=O)cc(Br)c1OCC(=O)Nc1cccc2ccccc12	-1	57*	1	-7	13	3
CCCCN(C(=O)Nc1ccccc1)C1CCS(=O)(=O)C1 (configuration not stated)	.	10	1	.	.	.
CN(C(=O)c1sc2nc(N3CCOCC3)c3c(c2c1N)CCCC3)c1ccccc1	-2	61*	0	35	-4	10
Fc1ccccc1Cc1noc(CN2CCN(Cc3ccc4c(c3)OCO4)CC2)n1	-6	-5	-1	60*	-16	-2
O=C(NCCc1ccncc1)Nc1ccc(Cl)c(Cl)c1	4	2	1	68*	5	-2
O=[N+]([O-])c1ccc(NC(c2ccccc2)c2ccc3cccnc3c2O)cc1 (configuration not stated)	.	35	.	.	.	.
